In PMC7613793 (Cell metabolism, 2022):
“Also recorded” adds a separate entry of the source.

Tests used:
[1] = format: in vivo, mouse
[2] = tested on: dipeptidyl peptidase 4 (DPP-4); conditions: cited from earlier work
[3] = tested on: tuberal region of the hypothalamus; format: in vivo, mouse; conditions: mice, intravenous (jugular vein), 90 nmol/Kg, 15 and 60 seconds after injection; Fig. 1a
[4] = tested on: tanycytes and neuron-like cells of the ME and vmARH; assay: pCREB immunohistochemistry in ME/ARH after intravenous liraglutide; format: in vivo, mouse; conditions: mice, 90 nmol/Kg, at 1 min, n = 4 animals per group, Fig. 1f-h
Outline: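 Male mice, 8-10 weeks, fitted with a jugular vein catheter under ketamine-xylazine. Saline or liraglutide given i.v. at 90 nmol/Kg, then transcardial perfusion with saline and 0.1M PBS-4% PFA (pH 7.4). 30 μm free-floating sections double-stained with chicken anti-vimentin and rabbit anti-phospho-CREB. pCREB-positive tanycytes and neuron-like cells counted in ME, vmARH, dmARH and total ARH, 3–4 sections per animal. Unpaired t-test.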

[5] = tested on: rat primary tanycytes; assay: pCREB induction in primary tanycytes; format: cell-based; conditions: Supplementary Fig. 2a
[6] = tested on: hypothalamic neurons; format: in vivo, mouse
[7] = tested on: primary tanycytes; format: in vitro ADME, rat; conditions: 37 °C
Outline: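 Rat tanycytes from median eminences of P10 pups, seeded on coated permeable supports (90 000 cells/cm2) 17 days after isolation: 4 days in 10% donor bovine serum, then 3 days serum-free with insulin and putrescine. On day 7, 15 min preincubation at 37 °C ± 1000 nM exendin9-39. Apical 0.7 nM 125I-liraglutide (1 μCi/ml) ± unlabeled liraglutide 10–10 000 nM, 60 min, 37 °C, shaking. Uptake read from cut supports; release in fresh buffer up to 1 h.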

For `CCCCCCCCCCCCCCCC(=O)N[C@@H](CCC(=O)NCCCC[C@H](NC(=O)[C@H](C)NC(=O)[C@H](C)NC(=O)[C@H](CCC(N)=O)NC(=O)CNC(=O)[C@H](CCC(=O)O)NC(=O)[C@H](CC(C)C)NC(=O)[C@H](Cc1ccc(O)cc1)NC(=O)[C@H](CO)NC(=O)[C@H](CO)NC(=O)[C@@H](NC(=O)[C@H](CC(=O)O)NC(=O)[C@H](CO)NC(=O)[C@@H](NC(=O)[C@H](Cc1ccccc1)NC(=O)[C@@H](NC(=O)CNC(=O)[C@H](CCC(=O)O)NC(=O)[C@H](C)NC(=O)[C@@H](N)Cc1cnc[nH]1)[C@@H](C)O)[C@@H](C)O)C(C)C)C(=O)N[C@@H](CCC(=O)O)C(=O)N[C@@H](Cc1ccccc1)C(=O)N[C@H](C(=O)N[C@@H](C)C(=O)N[C@@H](Cc1c[nH]c2ccccc12)C(=O)N[C@@H](CC(C)C)C(=O)N[C@H](C(=O)N[C@@H](CCCNC(=N)N)C(=O)NCC(=O)N[C@@H](CCCNC(=N)N)C(=O)NCC(=O)O)C(C)C)[C@@H](C)CC)C(=O)O` [liraglutide], the Energy expenditure ([1]; control mice, 0.1 mg/kg for 3 consecutive days, vs saline) was “markedly reduced”, the Food intake ([1]; control mice, 0.1 mg/kg for 3 consecutive days, vs saline, Fig. 3b) was “markedly reduced” and the Fatty acid oxidation ([1]; control mice, 0.1 mg/kg for 3 consecutive days, Fig. 3e) was “increased fatty acid oxidation”. The Fat mass ([1]; control mice, 0.1 mg/kg for 3 consecutive days, NMR body composition, Fig. 3d) was “fat mass reduction”, the “Anti-obesity effects in iBot mice” value ([1]; mouse, in vivo, 0.1 mg/kg) was “abrogated” and the “Cleavage by DPP-4 and half-life compared to endogenous GLP1” value ([2]; ref Kim and Egan, 2008) was “reduces its cleavage by DPP-4 and prolongs its half-life”. For the same molecule, the “Route of brain entry of fluorescently labeled liraglutide” value [3] was “did not cross the microvascular endothelial cells of the BBB; also recorded: extravasated through the fenestrated vessels of the ME”, the “pCREB in tanycytes and neuron-like cells of the ME and vmARH vs saline” value [4] was “markedly induced pCREB” and the “pCREB in rat primary tanycytes” value ([5]; liraglutide treatment) was “induced”. The “c-Fos activation of neurons in AHN, PVH and LHA, control mice” value ([6]; anesthetized control mice, ten minutes after intravenous injection, 90 nmol/Kg) was “activated”, the “c-Fos expression in DMH and ZI, control mice” value ([6]; control mice, one hour after intraperitoneal injection) was “did not significantly upregulate c-Fos expression” and the “c-Fos expression, iBot mice” value ([6]; iBot littermates, one hour after intraperitoneal injection, Fig. 2d-f) was “unaffected”. The “c-Fos expression in hypothalamic neurons, iBot mice” value ([6]; mouse, in vivo, iv) was “failed to significantly induce c-Fos expression” and the “c-Fos activation of neurons in PVH and LHA (not AHN), control mice” value ([6]; unanesthetized control mice, one hour after intraperitoneal injection, Fig. 2) was “remain activated”.
For “^125I-liraglutide: radioactively labeled liraglutide”, the “Liraglutide accumulation in tanycytes relative to endothelial cells” value ([7]; 125I-liraglutide 0.7 nM, with or without unlabeled liraglutide 10 μM, transwell, uptake buffer pH 7.4, 60 min, n = 3, 3, 8, 8 wells from 2 independent experiments, Fig. 1c) was “approximately 4 times” and the “Time to saturation of uptake by tanycytes” value ([7]; pulse-chase experiment in vitro, Fig. 1e) was no more than 15 min.
In the case of “Glucagon-like peptide 1 (GLP1; 7–36 amide)”, the “Degradation by DPP-4 in vivo” value ([2]; in vivo, ref not given) is listed as “rapid degradation”.
For exendin 9-39, the “Effect on liraglutide-induced pCREB in rat primary tanycytes” value ([5]; co-treatment with liraglutide) was “blunted”.
In the case of “liraglutide^564: fluorescently labeled liraglutide provided by Novo Nordisk”, the “Route of brain entry of fluorescently labeled liraglutide” value [3] is reported as “does not extravasate from BBB vessels”.
